{"data": "Measured values collected from several papers", "target": "Serine/threonine-protein kinase 16 (STK16, Homo sapiens, UniProt O75716)"}
{"Structure (SMILES)": "FC(F)(F)Oc1cccc(-c2cnc3ccc(-c4ccncc4)nn23)c1", "test": "enzyme activity, inhibitor, radiometric", "conditions": "1 µM", "endpoint": "activity vs control", "result": "120%"}
{"Structure (SMILES)": "CCCCNc1ncc2c(-c3ccc(F)cc3)nn(C[C@H]3CC[C@H](N)CC3)c2n1", "test": "target engagement in cells, inhibitor, chemoproteomics", "conditions": "20 mM", "endpoint": "inhibition", "result": "56.4%"}
{"Structure (SMILES)": "CCS(=O)(=O)c1cc2cc(C[C@@](O)(CC(C)(C)c3ccc(F)cc3C(N)=O)C(F)(F)F)[nH]c2cn1", "test": "cell-free assay, competition with immobilised ligand", "conditions": "1 µM", "endpoint": "remaining binding", "result": "91%"}
{"Structure (SMILES)": "Cn1cnc(Br)c1C1=CN(c2ncnc3[nH]cnc23)CCS1", "test": "enzyme activity, inhibitor, radiometric", "conditions": "2 µM", "endpoint": "inhibition", "result": "67.8%"}
{"Structure (SMILES)": "O=C(O)c1cc(-c2ccc(C3CCNCC3)cc2)c2ccc(-c3ccc(C(F)(F)F)cc3)cc2c1", "test": "cell-free assay, competition with immobilised ligand", "conditions": "1 µM", "endpoint": "remaining binding", "result": "100%"}
{"Structure (SMILES)": "O=C1Nc2ccc(Cl)cc2C1=Cc1cc(Cl)c(O)c(Cl)c1", "test": "cell-free assay", "conditions": "0.5 µM", "endpoint": "remaining signal", "result": "90.2%"}
{"Structure (SMILES)": "CN(C(=O)c1ccccc1)c1cc(N(C)c2ccc3c(c2)CCc2ccc(C(=O)NCCN4CCOCC4)cc2C3=O)ccc1F", "test": "cell-free assay, competition with immobilised ligand", "conditions": "1 µM", "endpoint": "remaining binding", "result": "93%"}
{"Structure (SMILES)": "Cn1cncc1C1=CN(c2ncnc3[nH]cnc23)CCS1", "test": "enzyme activity, inhibitor, radiometric", "conditions": "2 µM", "endpoint": "inhibition", "result": "49.5%"}
{"Structure (SMILES)": "COc1cc(Nc2cnc(C#N)c(O[C@H](C)CN(C)C)n2)ncc1-c1cnn(C)c1", "test": "enzyme activity, inhibitor, radiometric", "conditions": "1 µM", "endpoint": "remaining activity", "result": "91%"}
{"Structure (SMILES)": "C#Cc1cccc(Nc2ncnc3cc(OCCOC)c(OCCOC)cc23)c1", "test": "cell-free assay", "conditions": "0.5 µM", "endpoint": "remaining signal", "result": "98%"}
{"Structure (SMILES)": "Nc1cnc(N2CCc3cc(S(=O)(=O)Nc4c(F)cc(Cl)cc4F)cc(N4CCCC4=O)c32)nc1", "test": "cell-free assay, competition with immobilised ligand", "conditions": "1 µM", "endpoint": "remaining binding", "result": "100%"}
{"Structure (SMILES)": "O=C(Nc1cnn(-c2csc(C(=O)NC3COC3)c2)c1)Nc1ccccc1Cl", "test": "enzyme activity, inhibitor", "conditions": "5 µM", "endpoint": "remaining activity", "result": "98.6%"}
{"Structure (SMILES)": "Cc1ccc(C(=O)Nc2ccc(CN3CCN(C)CC3)c(C(F)(F)F)c2)cc1C#Cc1cnc2cccnn12", "test": "enzyme activity, inhibitor", "conditions": "23.5 nM", "endpoint": "remaining activity", "result": "94%"}
{"Structure (SMILES)": "CC(=O)Nc1c(C(C)=O)c(=O)n(C)c2nc(-c3ccc(Cl)cc3Cl)c(-c3ccc(Cl)cc3)cc12", "test": "cell-free assay, competition with immobilised ligand", "conditions": "1 µM", "endpoint": "remaining binding", "result": "100%"}
{"Structure (SMILES)": "COc1cc(-c2cc(-c3ccc(N4CCNCC4)cc3)cnc2C)cc(OC)c1OC", "test": "enzyme activity, inhibitor", "conditions": "0.1 µM", "endpoint": "inhibition", "result": "4%"}
{"Structure (SMILES)": "CC(C)(O)[C@H]1CC[C@H](Nc2ccc3ncc(-c4cccc(C(F)(F)F)c4)n3n2)CC1", "test": "enzyme activity, inhibitor", "conditions": "1 µM", "endpoint": "remaining activity", "result": "78.7%"}
{"Structure (SMILES)": "O=C1NC(=O)c2cc(Nc3ccc(F)cc3)c(Nc3ccc(F)cc3)cc21", "test": "cell-free assay", "conditions": "0.5 µM", "endpoint": "remaining signal", "result": "85.8%"}
{"Structure (SMILES)": "c1ccc(N2CCN(Cc3nc4ccccc4[nH]3)CC2)nc1", "test": "binding, competition with immobilised ligand", "conditions": "1 µM", "endpoint": "remaining binding", "result": "87%"}
{"Structure (SMILES)": "Cc1sc(C(=O)NC2COC2)cc1-n1cc(NC(=O)Nc2c(F)cccc2Cl)cn1", "test": "enzyme activity, inhibitor", "conditions": "10 µM", "endpoint": "remaining activity", "result": "94.4%"}
